TAAR1 agonist = human TAAR1 agonists, primary screen, Fluo-8 calcium fluorescence, CHO RD-HGA16 cells; Trace amine-associated receptor 1 (Homo sapiens), Q96RJ0; vehicle wells 0%, saturating PEA agonist 100%; activation, % at 3 µM; 0.99% of 360,000 active;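 active = activation above the mean activation of all test compounds in the run plus 3 SD, cut at about 38% in these data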
Target sequence (Q96RJ0 whole entry, looked up): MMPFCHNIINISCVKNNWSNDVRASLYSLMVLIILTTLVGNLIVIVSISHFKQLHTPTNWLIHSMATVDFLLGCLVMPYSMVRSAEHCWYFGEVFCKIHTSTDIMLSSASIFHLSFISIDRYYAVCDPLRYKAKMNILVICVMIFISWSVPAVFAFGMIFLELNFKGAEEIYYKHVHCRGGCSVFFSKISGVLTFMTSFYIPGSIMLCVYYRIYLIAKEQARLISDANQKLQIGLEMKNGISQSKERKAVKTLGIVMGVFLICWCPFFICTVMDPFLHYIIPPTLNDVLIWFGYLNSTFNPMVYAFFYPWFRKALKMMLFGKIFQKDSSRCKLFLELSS
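System: CHO-derived RD-HGA16 cells with stable Gα16 and human TAAR1 / Times: 17-24 h plating, Fluo-8 75 min 37 °C, 30 min RT / Technique: calcium-sensitive Fluo-8 signal, excitation 470-495, emission 515-575 nm / Measure: % activation relative to PEA EC100 response / Benchmarks: DMSO and PEA EC100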
CHRM1 agonist = human M1 muscarinic receptor agonists, primary screen, Fluo-8 calcium fluorescence, CHO-K1 cells, HTS; CHO-K1 hM1, agonist mode; 0% DMSO, 100% acetylcholine EC100; activation, % at 3 µM; 0.33% of 360,000 active;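 active = activation above the run's mean compound activation plus 3 SD, cut at about 16% in these data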;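 also: peak over basal fluorescence ratio within a 140 s kinetic read after compound addition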
M1 PAM = human M1 muscarinic receptor positive allosteric modulators, primary screen, CHO-K1 cells, Fluo-8 calcium fluorescence, 1536-well. Muscarinic acetylcholine receptor M1 (Homo sapiens), P11229. CHO-K1 hM1, ACh EC20; 0% = ACh EC20, 100% = maximal ACh. activation, % at 3 µM. 0.088% of 360,000 active; in the data active = activation above about 19%, passing the limit was not always enough
TAAR1 antagonist = human TAAR1 antagonists, primary screen, Fluo-8 calcium fluorescence, CHO RD-HGA16 cells; Trace amine-associated receptor 1 (Homo sapiens), Q96RJ0; antagonist; inhibition, % at 3 µM; 1.5% of 360,000 active;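 active = inhibition above a per-plate cutoff, the mean inhibition of test compounds on that plate plus 3 SD, cut at about 49% in these data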;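 also: 0% = DMSO plus EC80 beta-PEA response and 100% = DMSO alone without agonist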
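Material: CHO RD-HGA16 cells bearing hTAAR1; compound dosing: one-point dosing, 3 µM nominal final; schedule: dye loading 75 min at 37 °C, then 30 min room temperature; measured by: calcium fluorescence with Fluo-8; control set: vehicle and agonist controls; replication: n of 1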
CHRM1 antagonist = human M1 muscarinic receptor antagonists, primary screen, CHO-K1 cells, Fluo-8 calcium fluorescence, 1536-well; Muscarinic acetylcholine receptor M1 (Homo sapiens), P11229; CHO-K1 hM1, ACh EC80 antagonist; inhibition, % at 3 µM; 1.3% of 360,000 active;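 active = percent inhibition above its own plate's cutoff, namely the mean of that plate's compound wells plus 3 SD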;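 also: peak over basal fluorescence ratio during 140 s after agonist addition; 0% = ACh EC80 plus DMSO and 100% = DMSO alone without agonist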
An asterisk follows results filed as active; / = no result given. Sampled rows, rich in hits. Any-hit rate of the full collection: about 3.4%.

SMILES | TAAR1 agonist | CHRM1 agonist | M1 PAM | TAAR1 antagonist | CHRM1 antagonist
COC(=O)[C@]12C[C@H](CC(=O)NCC34CC5CC(CC(C5)C3)C4)C(=O)N(Cc3ccccc3)C1=C[C@H](C(C)C)O[C@@H]2C1CC1 | 0.8 | / | / | -2.5 | /
CCc1ccc(NC(=O)C2CCN(S(=O)(=O)c3ccc4c(c3)NC(=O)C(C)S4)CC2)cc1 (stereo unspecified) | 2.1 | -2.4 | -18.8 | 11.9 | 55.0*
C(=C\c1ccccc1)/CN1CCN(C(c2nnnn2Cc2ccccc2)C2CC2)CC1 (stereo unspecified) | 0.4 | -3.1 | -12.3 | -25.3 | -2.1
COc1ccc(S(=O)(=O)Nc2ccc(O)c(Sc3ncn[nH]3)c2)cc1 | 1.2 | -3.3 | -0.4 | -14.6 | 4.4
Cc1ccc(S(=O)(=O)NC2=NCN(C3CCN(Cc4ccccc4)CC3)CN2)cc1 | 14.8 | -5.5 | -16.4 | -0.5 | 28.7*
CCC1CCCCN1CCNS(=O)(=O)c1ccc2c(c1)oc(=O)n2C (stereo unspecified) | 0.0 | -12.8 | -27.2 | 7.2 | 50.4*
COc1ccc(C2C3=C(COC3=O)Oc3cc4c(cc32)OCO4)cc1OC (stereo unspecified) | 0.8 | -1.2 | 28.5* | 7.1 | -25.4
COc1cccc(C(=O)C2CCCN(Cc3cccn3-c3ccccn3)C2)c1 (stereo unspecified) | 2.3 | -13.9 | -13.9 | -9.1 | -3.2
N#C[C@H](N)[C@H]1O[C@@H](n2ccc(=O)[nH]c2=O)[C@H](O)[C@@H]1O | 1.5 | / | / | -35.7 | /
CCN(CC)c1ccc(C=C2C(=O)OC(c3ccccc3)OC2=O)cc1 (stereo unspecified) | 3.8 | -4.6 | 1.2 | 11.0 | -3.6
COCCN1Cc2cc(C(=O)OC)c3c(c2C1=O)c1ccccc1n3S(=O)(=O)c1ccc(C)cc1 | -1.4 | / | / | -28.3 | /
C=CCn1c(SCC(=O)NC2(C#N)CCCCC2)nnc1-c1ccncc1 | 1.9 | -1.1 | 8.6 | -26.0 | -8.4
C=CCN(c1ccccc1OC)S(=O)(=O)c1cccc(C(=O)OCC(=O)c2c(N)n(C)c(=O)n(C)c2=O)c1 | 8.6 | -2.7 | -21.2 | 51.7* | 31.4*
N#C/C(N=Nc1ccccc1O)=N\Nc1ccccc1O | 2.5 | 1.3 | -11.7 | 66.3* | 24.9
FC(F)(F)Oc1ccccc1C(c1nnnn1C1CCCC1)N1CCN(C/C=C/c2ccccc2)CC1 (stereo unspecified) | 0.9 | -4.2 | -24.9 | -3.1 | 56.4*
O=C(Nc1cccc(S(=O)(=O)NC2=NCCC2)c1)c1cc(-c2ccccn2)nc2ccccc12 | 12.2 | -2.1 | -9.1 | 51.5* | 12.8
Oc1ccc(C(c2nnnn2C2CCCC2)N2CCc3ccccc3C2)cc1 (stereo unspecified) | 82.3* | -8.1 | 4.2 | 84.2* | -24.9
Cc1cc(Br)cc2c1NC(=O)C2(c1c(C)n(C)n(-c2ccccc2)c1=O)c1c(C)n(C)n(-c2ccccc2)c1=O | 7.0 | -2.7 | 8.9 | -35.0 | -11.3
C=C(C)[C@@H]1CC=C(CN2CCN(Cc3ccccc3)CC2)CC1 | 10.6 | -10.8 | -31.3 | -31.8 | 37.8*
COc1cccc(NS(=O)(=O)c2ccc(-n3cccn3)cc2)c1 | 8.0 | 3.7 | -17.5 | 2.5 | 43.9*
Cc1ccc2c(c1)NC(=O)C(CC(=O)Nc1ccc(CN3CCC(C)CC3)cc1)O2 (stereo unspecified) | / | -13.4 | -34.8 | / | 101.0*
O=C1C(Cl)=C(Nc2ccc(O)cc2)C(=O)c2ccccc21 | -3.4 | -7.8 | -5.9 | 55.6* | 15.5
COc1ccc(OCCN2CCC(C(=O)NC(c3ccc(OC)cc3)c3ccccn3)CC2)cc1 (stereo unspecified) | 1.4 | -7.2 | 9.4 | 1.2 | -12.1
CCOC(=O)C1CCN(c2cc3c(cc2NC(=O)c2ccccc2Cl)n(C)c(=O)n3C)CC1 | 4.4 | -2.1 | -9.8 | 55.8* | 27.4
COC(=O)[C@]1(CC(C)C)NC=C(C(=O)c2ccccc2)[C@@H]1c1cccs1 | -0.9 | / | / | 6.0 | /
SMILES | TAAR1 agonist | CHRM1 agonist | M1 PAM | TAAR1 antagonist | CHRM1 antagonist
C#CCN(C[C@@H]1[C@@H](OC(=O)NCc2ccco2)[C@@H](OC(=O)NCc2ccco2)CN(C(=O)OC(C)C)N1C(=O)OC(C)C)S(=O)(=O)c1ccc(C)cc1 | 0.6 | -3.2 | -2.6 | -8.2 | -0.7
Cc1cc2nc3n(c2cc1C)CC1CC(C(=O)NCC2CC2)N(C)C31 (stereo unspecified) | 6.4 | -10.6 | -19.1 | 7.8 | 41.7*
Cc1noc(C)c1COC(=O)c1cc(S(=O)(=O)N2CCOCC2)ccc1Cl | 1.6 | 9.6 | 14.8 | 22.2 | 9.6
COC(=O)[C@@H](Cc1ccc(O)cc1)NC(=O)[C@H]1O[C@@H](n2cnc3c(=O)[nH]c(N)nc32)[C@H](O)[C@@H]1O | 0.8 | / | / | -13.9 | /
Cc1ccc(C2C(C#N)=C(N)SC(N)=C2C#N)cc1 | 49.9* | 8.4 | -1.5 | 48.0 | 10.0
CC(C)CNc1cccc2c1S(=O)(=O)N[C@@H](CC(C)C)CO2 | 1.4 | / | / | -11.3 | /
COc1ccccc1N1CCN(Cc2nc(-c3ccc(F)cc3)oc2C)CC1 | 1.1 | -8.9 | -0.1 | 10.0 | 3.0
CC(C(=O)Nc1ccc(OCc2ccccc2)cc1)N1CCCC1 (stereo unspecified) | 4.7 | -7.8 | -23.8 | -11.4 | 49.1*
CCOc1ccc(C(=O)NC2CC3CCCC(C2)N3Cc2ccccc2)cc1 (stereo unspecified) | 2.6 | -10.0 | -22.3 | -19.3 | 37.9*
CCOc1cccc(-c2c(C(=O)N/N=C/c3ccc(C)s3)nnn2-c2nonc2N)c1 | 53.0* | 9.4 | 4.2 | -12.9 | 2.1
NC(=O)Nc1ccc(C(=O)OCC(=O)Nc2sccc2C(N)=O)cc1 | 4.2 | -0.5 | 2.4 | 24.3 | -2.1
CC1CN(S(=O)(=O)c2cccc(C(=O)NCc3ccccn3)c2)CC(C)O1 (stereo unspecified) | 1.8 | 0.4 | 2.7 | 6.4 | -2.0
COc1ccc(N(C)S(=O)(=O)c2cccc(C(=O)Nc3cc(OC)ccc3OC)c2)cc1 | 4.4 | -10.5 | 1.1 | 10.0 | -5.3
CCc1cccc(NC(=O)C2CCN(c3ncnc4sc(C)c(C)c34)CC2)c1 | 8.8 | -6.1 | -10.3 | 53.0* | 18.0
CN(C)c1ccc(CNn2cnnc2SCC(=O)NC(C)(C)C)cc1 | 0.0 | -2.1 | -13.9 | -5.0 | 42.0*
Cc1ccc(Nc2nc(NCc3ccco3)c3ccccc3n2)cc1 | 50.2* | 4.3 | -9.9 | -3.4 | 30.9

Bioassay records as filed in PubChem.
